Results published in PMC4779681 (Journal of immunology (Baltimore, Md. : 1950), 2016).

How the values were obtained:
[1] = system: OT-I T cells; assay: Sorted Q4 OVA primed OT-I cells transferred and rechallenged with N4 OVA peptide; format: in vivo, mouse; settings: N4 OVA peptide rechallenge in naïve congenic hosts, day 5, p=0.0012
Outline: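 OT-I splenocytes (3×10⁶) were primed for 3 days with 0.1 μM Q4 OVA peptide, 0.1 μg/mL anti-CD28 and 10 ng/mL IL-2. Dead cells were removed, then cells were cultured overnight in 10 ng/mL IL-15. Live CD8⁺CD44^hiThy1.1⁺ cells were sorted into CD45RB^hi/lo, transferred to naïve congenic hosts and rechallenged with N4 OVA peptide. CD45RB was assessed 5 days later; 2–3 independent experiments.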

[2] = system: OT-I T cells; assay: Secondary effectors after N4 OVA peptide footpad rechallenge; format: in vivo, mouse; settings: for CD45RB^hi frequency, secondary effectors: N4 OVA peptide 10 μg per hind foot pad, draining popliteal LN, 5 days later; for CD62L^lo frequency, CD45RB^lo vs CD45RB^hi fraction: CD45RB^lo vs respective CD45RB^hi population
[3] = system: OT-I T cells; assay: OT-I primary effector and memory populations after LM-OVA APL infection; format: in vivo, mouse; settings: for Memory OT-I cells (frequency/number) in pooled secondary lymphoid organs: LM-N4 OVA or LM-V4 OVA infection, week 4-5 post infection, Thy1.1 enrichment; for CD45RB^hi frequency, primary effectors: OT-I in blood, day 7 post LM infection; for CD45RB^hi frequency, memory cells: OT-I in secondary lymphoid tissue, 4 weeks post LM infection; for IL-2 expression by primary effectors: day 7 primary effectors; for Memory phenotype markers CD44, CD127, CD69, Granzyme B: memory OT-I cells primed by LM-OVA APL
Outline: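 OT-I donor cells (1.0 × 10⁴, Thy1.1⁺, in PBS) given i.v. to CD45.1⁺ male hosts; 10⁴ CFU LM-OVA APL i.p. 24 h later. Day 7: blood with RBC lysis, gated CD8⁺CD44^hiThy1.1⁺. Week 4 (day 28–35): spleen plus pooled LNs, anti-Thy1.1 PE/anti-PE bead enrichment. Cytokines by intracellular staining after 5 h at 37 C with 1 μM N4 OVA peptide plus GolgiPlug. Counts by counting beads.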

[4] = system: OT-I T cells; assay: In vitro OVA APL OT-I stimulation; format: cell-based, mouse; settings: for hnRNPLL expression: OT-I cells primed with peptide 3 days in vitro (0.1 μM)
[5] = system: OT-I T cells; format: in vivo, mouse; settings: vs N4 OVA primed
Outline: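 Memory mice, OT-I-transferred and LM-infected, received full-thickness tail and ear skin grafts expressing N4 OVA on the dorsal thorax 5 weeks post infection. Draining LN OT-I cells were counted with counting beads on day 5 post graft. Fold expansion was taken from day 0 to day 5.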

[6] = system: OT-I T cells; settings: between N4 and V4 OVA; cited from earlier work

Sequence	CD45RB^hi frequency, secondary effectors [2] [%]	CD62L^lo frequency, CD45RB^lo vs CD45RB^hi fraction ([2]; secondary effectors)	Memory OT-I cells (frequency/number) in pooled secondary lymphoid organs [3]	CD45RB^hi frequency, primary effectors [3] [%]	CD45RB^hi frequency, memory cells [3] [%]	IL-2 expression by primary effectors [3]	Memory phenotype markers CD44, CD127, CD69, Granzyme B [3]	hnRNPLL expression [4]	also measured
SIIQFEKL [Q4 OVA]									Proliferation of sorted CD45RB^hi vs CD45RB^lo cells [1]: proliferated to a significantly greater number
SIINFEKL [N4 OVA]	30.2±3.39	greater frequency	8.0×10^4±3.3×10^4	48.9±2.2	54.7±6.76	similarly low levels of IL-2	high levels of CD44 and CD127, and low levels of CD69 and Granzyme B	increased	Nur77 and CD69 expression, CD45RB^hi vs CD45RB^lo cells ([4]; V4 OVA Tm cells restimulated 5 h with N4 OVA or OVA APL, 0.1 μM): significantly greater in CD45RB^hi cells
SIIVFEKL [V4 OVA]	19.6±1.96	greater frequency	1.3×10^3±5.3×10^2	68.7±3.6	79.3±3.4	similarly low levels of IL-2	high levels of CD44 and CD127, and low levels of CD69 and Granzyme B	not induced	PD-1 expression in CD45RB^lo fraction ([2]; secondary effectors): significantly upregulated; IL-2Rβ (CD122) expression ([2]; secondary effectors, CD45RB^lo vs CD45RB^hi): significantly lower; CD62L^lo frequency within CD45RB^lo population ([2]; secondary effectors, V4 OVA vs N4 OVA primed CD45RB^lo): slightly smaller frequency; IFN-γ^+ or TNF^+ frequency, CD45RB^lo vs CD45RB^hi ([2]; secondary effectors, high affinity rechallenge): did not possess greater frequencies; Loss of CD45RB^hi cells relative to resting memory ([2]; secondary effectors, vs N4 OVA primed): significantly greater; IL-2Rα (CD25) expression, CD45RB^lo cells ([2]; vs CD45RB^hi cells and N4 OVA primed CD45RB^lo cells): significantly higher levels; Fold expansion of memory cells post graft ([5]; day 0 to day 5 post N4 OVA skin graft): greater fold expansion; Number of OT-I cells recovered in draining lymph nodes ([5]; day 5 post N4 OVA skin graft): fewer; Fold lower frequency of CD8^+ OT-I effectors in blood vs N4 OVA priming ([3]; day 7 post LM infection (10^4 CFU i.p.), 10^4 OT-I transferred): ~ 80 fold; Fold lower frequency of memory OT-I cells vs N4 OVA priming ([3]; secondary lymphoid organs, memory, LM infection): 61 fold; Range in relative functional avidity [6]: 680 fold
